Screening data from PubChem.
Rows were chosen to be rich in hits. Some 1.9% of all compounds tested hit in one or more screens of this group.
Hck-Nef inh: blocks Nef-activated human Hck kinase. 0.68% of 220,000 active. inhibition, % at 20 µM. AID 463187. P08631. Recombinant Hck-YEEI plus Nef, Z-Lyte FRET kinase assay;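 active = Hck-Nef kinase inhibition above about 50%, limit read from the data; inactive = inhibition below that limit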;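 note: 0% = DMSO with Hck plus Nef and 100% = Hck alone without Nef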
Runt-CBFb FRET: Runt domain-CBFb interaction inhibition | 0.46% of 220,000 active | Cerulean-Runt/Venus-CBFb FRET ratio 530/480, 1 h | inhibition, % at 20 µM;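 active = inhibition over about 50% at 20 µM in the single-dose screen, limit read from the data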;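 note: 0% = DMSO wells and 100% = excess unlabeled CBFb competitor control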
Target sequence (Q01196 whole entry, looked up, the tested form may be a part): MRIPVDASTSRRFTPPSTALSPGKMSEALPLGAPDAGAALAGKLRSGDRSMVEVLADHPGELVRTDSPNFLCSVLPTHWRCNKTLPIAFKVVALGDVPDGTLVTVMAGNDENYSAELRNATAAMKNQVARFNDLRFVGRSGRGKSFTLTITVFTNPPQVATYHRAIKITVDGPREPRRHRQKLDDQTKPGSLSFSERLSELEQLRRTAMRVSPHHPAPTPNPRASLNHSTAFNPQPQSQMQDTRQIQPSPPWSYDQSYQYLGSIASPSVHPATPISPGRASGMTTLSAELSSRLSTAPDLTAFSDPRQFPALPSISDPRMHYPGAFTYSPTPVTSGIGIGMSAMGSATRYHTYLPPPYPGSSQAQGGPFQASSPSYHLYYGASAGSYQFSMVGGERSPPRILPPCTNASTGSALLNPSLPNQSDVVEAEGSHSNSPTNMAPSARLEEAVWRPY
Target sequence (Q13951 whole entry, looked up, the tested form may be a part): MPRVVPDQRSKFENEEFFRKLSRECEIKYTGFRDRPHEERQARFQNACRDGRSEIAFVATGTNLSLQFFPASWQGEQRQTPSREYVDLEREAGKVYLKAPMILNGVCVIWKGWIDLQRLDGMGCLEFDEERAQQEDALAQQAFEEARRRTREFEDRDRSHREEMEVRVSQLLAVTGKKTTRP
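System: Cerulean-labeled Runt domain protein | Quantity: 100 nM of each labeled protein | Schedule: 1 h compound exposure, room temperature | Detection: Fluorescence energy transfer, 422 nm excitation, 530/480 nm emission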
RanGTP-Imp inh: disruptors of Ran-importin-beta complex formation – biochemical, FRET, CFP-Ran, YFP-importin-beta, homogeneous, primary screen. cell-free CFP-Ran/YFP-importin-beta FRET ratio. inhibition, % (test concentration not listed). 1.1% of 300,000 active. AID 2216;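 active = more than half of the replicate wells show a fall in the fluorescence ratio signal beyond about 16%, limit read from the data, passing the limit was not always enough; inconclusive = exactly half of the replicate wells pass the set limit; inactive = fewer than half of replicates pass the limit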;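 note: 0% = DMSO wells and 100% = Ran loaded with GDP instead of GTP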
Runt-SMMHC FRET: Runt domain-CBFb-SMMHC interaction inhibition; AID 1434; inhibition, % at 20 µM; 0.74% of 220,000 active; Cerulean-Runt/Venus-CBFb-SMMHC FRET ratio 530/480, 1 h;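 active = mean inhibition across duplicate retests at 20 µM reaching about 50%, limit read from the data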;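 note: 0% = DMSO wells and 100% = wells with excess untagged CBFb-SMMHC; inhibitors lower the FRET ratio by blocking Runt binding to CBFb-SMMHC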
Hck Nef conf: confirmation of Hck-Nef kinase inhibitors; shares compounds with Hck-Nef inh; Recombinant Hck-YEEI:Nef, Z-Lyte FRET kinase assay; calls only at 10 µM; 28% of 1,300 active;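 active = average inhibition of at least 50%, with Z-scores no higher than 3 in both the phospho-tyrosine peptide and fluorescence counterscreens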
* marks the source's active call; other numbers are inactive results; i = inactive; ? = inconclusive; . = no result given; + = active, no number.

SMILES	Hck-Nef inh	Runt-CBFb FRET	RanGTP-Imp inh	Runt-SMMHC FRET	Hck Nef conf
CCOC(=O)c1cc2c(=O)n3cccc(C)c3nc2n(CCCOC)c1=NC(=O)c1cccnc1	28.4	110.4*	128.6*	12.4	.
O=C(N=Nc1c(O)[nH]c2ccc(Br)cc12)c1cc(-c2cccs2)nc2ccccc12	163.3*	3.2	7.0	-6.7	i
CC(=O)N1CCc2c(sc(NC(=O)Cc3ccccc3)c2C(N)=O)C1	.	.	5.2	.	.
COC(=O)CCCC1=CC2=CC(=O)C(C)(OC(=O)c3cccs3)C(=O)C2=CN1Cc1ccccc1 (stereo unspecified)	6.4	0.9	0.2	2.2	.
CC(=Nc1cccc(O)c1)c1sc2ccccc2c1O	0.2	7.7	29.1*	15.0	.
Cc1ccc(NC(=O)CN2C(=O)N/C(=C/c3cc(C)n(-c4ccc(C(=O)O)cc4)c3C)C2=O)cc1	55.8*	0.1	.	-8.4	i
COCCn1c(N)c(C(=O)OCc2ccccc2)c2nc3ccccc3nc21	24.8	17.2	18.0*	64.8*	.
COc1ccc(-c2cc(-c3ccco3)[nH]c(=O)c2C#N)cc1OC	53.4*	14.6	8.1	29.4	i
COC(=O)Cn1c(=O)c2c(n(Cc3ccccc3)c1=O)N/C(=C/c1ccc(OC)cc1)C2=O	15.0	-20.1	20.5*	30.1	.
CCN1CCCC1CNc1ccc(S(C)(=O)=O)cc1[N+](=O)[O-] (stereo unspecified)	.	.	-2.5	.	.
CN(C)c1nc(SCC(=O)Nc2ccccc2)nc(N2CCOCC2)n1	16.8	0.1	-0.9	-4.4	.
Cc1ccc(NC(=S)N2CCC(NC(=O)c3ccc(F)cc3)CC2)cc1C	.	.	0.0	.	.
COc1ccc(NC(=O)CSCC(=O)N(C)CCOc2ccc(Cl)cc2)cc1	.	.	5.1	.	.
CCCN1CCc2c(sc(NC(=O)Cc3ccc(F)cc3)c2C(N)=O)C1	.	.	133.3*	.	.
CCSC1=N/C(=C\c2ccc(C(=O)O)cc2)C(=O)S1	8.0	-0.8	-1.2	2.1	.
CCCCOc1ccc(-c2nnc(N)s2)cc1	78.5*	-4.2	3.0	1.9	+
CCC(C)(c1nnnn1-c1c(C)cccc1C)N(N=O)c1ccccc1Cl (stereo unspecified)	-0.3	1.4	.	-0.1	.
CCN(CC(=O)NCc1cccs1)C(=O)c1ccc(OC)c(OC)c1	.	.	2.6	.	.
COc1cc(NC(=S)Nc2ccccn2)cc(OC)c1OC	80.6*	0.9	-0.7	2.3	+
COc1ccc(CCN=C(N)NS(=O)(=O)c2cc(F)ccc2F)cc1	.	.	3.4	.	.
COc1ccc(-c2oc3cccnc3c2C#CCO)cc1	.	.	5.1	.	.
CCc1ccc(Nc2ncnc3nc[nH]c23)cc1	63.2*	0.1	-3.5	1.8	+
O=C1c2ccccc2NC(c2ccc(O)c(O)c2)N1c1ccccc1Cl (stereo unspecified)	.	.	6.1	.	.
CCN(CC)c1ccc2cc(-c3nnc(-c4ccc(Br)cc4)o3)c(=O)oc2c1	-3.7	.	.	.	.
Cc1ccccc1/C=N/Nc1ncnc2nc[nH]c12	74.8*	-1.4	1.1	0.8	+
SMILES	Hck-Nef inh	Runt-CBFb FRET	RanGTP-Imp inh	Runt-SMMHC FRET	Hck Nef conf
C(=C\c1ccco1)/c1ccc2ccccc2n1	53.7*	8.2	2.1	-17.2	i
CC(=O)N=c1c(C#N)cc2c(=O)n3cccc(C)c3nc2n1Cc1ccco1	165.4*	9.6	80.3*	88.1*	i
Cc1c(-n2c(O)c(C3=c4ccccc4=NC3=O)sc2=S)c(=O)n(-c2ccccc2)n1C	100.0*	12.4	3.1	0.5	+
O=C(NCCN1CCN(Cc2ccccc2)CC1)c1ccc(CS(=O)(=O)c2ccc(Br)cc2)o1	.	.	1.4	.	.
COCCn1c(SCC(=O)Nc2ccc(OC)cc2OC)nc2ccccc2c1=O	.	.	21.0*	.	.
CCOC(=O)c1c(N2C(=O)C=CC2=O)sc(C)c1C	-6.1	47.0	0.7	61.7*	.
COCCn1c(SCC(=O)N2CCCCCC2)nnc1-c1ccco1	.	.	3.4	.	.
N#Cc1c(-c2ccccc2Cl)c2c([nH]c1=O)-c1ccccc1OC2	146.1*	94.8*	131.0*	81.6*	i
CC(=O)Nc1nn(C)c2nc3ccc(C)cc3cc12	.	.	8.2	.	.
CCCc1nc(N2CCOCC2)c(C#N)c2c1CCCC2	1.8	0.6	0.3	-6.3	.
COc1ccccc1C1C(C#N)=C(N)Oc2cc(C)n(CCCn3ccnc3)c(=O)c21 (stereo unspecified)	1.3	2.7	-3.8	-4.8	.
S=c1[nH]nc(-c2ccco2)n1/N=C/c1c(Cl)cccc1Cl	61.0*	13.0	?	13.5	i
CC(=O)Nc1nc(C)c(-c2csc(Nc3cccc([N+](=O)[O-])c3)n2)s1	50.9*	0.3	?	8.5	i
Nc1ccc(-c2nc3ccc(N)cc3s2)cc1	60.7*	20.8	-5.9	44.7	i
COc1cccc(Nc2ncc(C#N)c(N)n2)c1	56.6*	0.5	-2.5	0.3	+
CN1CCc2c(sc(NC(=O)C3CCCCC3)c2C(N)=O)C1	.	.	147.2*	.	.
COc1ccc(/C=N/Nc2nc(-c3ccc(C)cc3)c(NC(C)=O)s2)cc1OC	99.3*	6.4	6.3	-3.2	+
CC(C)(C)c1cc(-c2csc(Nc3ccccc3)[n+]2Cc2ccc(C(=O)O)cc2)cc(C(C)(C)C)c1O	76.3*	-3.7	-2.4	-12.2	i
O=C(N/N=C/c1ccc([N+](=O)[O-])o1)c1cc(-c2ccc(-c3ccccc3)cc2)nc2ccccc12	197.5*	-5.9	4.9	-19.4	i
Cc1ccc(-c2nc3ccc(C(=O)O)cc3nc2-c2ccc(C)cc2)cc1	3.4	.	0.5	6.4	.
Cc1c2c(n3c(nc4ccccc43)c1C#N)N(CCCN(C)C)CC2	54.1*	100.2*	0.7	90.8*	i
O=C(Nc1ncc([N+](=O)[O-])s1)c1ccccc1Br	.	.	-3.2	.	.
O=C(Nc1ccc(S(=O)(=O)Nc2nccs2)cc1)c1cc(-c2ccccn2)nc2ccccc12	51.3*	0.9	3.2	0.5	i
CSc1nn2c(C(F)(F)F)cc(C(F)(F)F)nc2c1C(N)=O	-10.1	-1.7	-6.9	-1.3	.
Cc1cccc(NC(=O)CSc2nc(COc3ccccc3)nc3ccccc23)c1C	60.5*	-5.1	-0.5	-9.3	i
O=C(c1ccc([N+](=O)[O-])cc1)c1cc2ccc(O)cc2oc1=O	.	.	2.2	.	.
COc1ccc(NC(=O)CN(CC(=O)Nc2ccc(OC)cc2)C(C)(C)CO)cc1	.	.	-1.6	.	.
COc1cccc(OC)c1NC(=O)Cn1nc(C)c2ccccc2c1=O	.	.	5.7	.	.
